# Data from PMC8370032 (Bioorganic & medicinal chemistry, 2021).
# Tests used:
# myeloma cells = details: cited from earlier work
# RPMI-8226 cells [1] = test: MTT assay; format: cell-based, human; details: RPMI-8226, 48 hours
# RPMI-8226 cells [2] = format: cell-based, human
# How it was run: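 RPMI-8226 myeloma cells were exposed to a range of test-compound concentrations for 48 h, with lovastatin 10 μM as positive control. Lysates were immunoblotted for unmodified Rap1a (antibody detects only unmodified protein), H-Ras and β-tubulin (loading), and the same lysates were used for a lambda light chain ELISA (% of untreated control; mean ± SD, n=3; two-tailed t-test, p<0.05). LEC is the lowest concentration giving a visible unmodified Rap1a band plus a significant light chain rise.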
SMILES,cytotoxicity in MTT assay (RPMI-8226 cells [1]),further results
CC(C)=CCC/C(C)=C/Cn1cc(CC(C)(P(=O)([O-])[O-])P(=O)([O-])[O-])nn1.[Na+].[Na+].[Na+].[Na+] [Compound 3],,increase in potency in cellular assays compared to the parent compound 1 (myeloma cells): 5 fold
CCC(Cc1cn(C/C=C(\C)CCC=C(C)C)nn1)(P(=O)([O-])[O-])P(=O)([O-])[O-].[Na+].[Na+].[Na+].[Na+] [Compound 4],,decrease in potency in cellular assays (relative to 1) (myeloma cells): five-fold
"CC(C)=CCC/C(C)=C/Cn1cc(CC(F)(P(=O)([O-])[O-])P(=O)([O-])[O-])nn1.[Na+].[Na+].[Na+].[Na+] [Compound 7, (2-[1-(3,7-Dimethyl-octa-2,6-dienyl)-1H-[1,2,3]triazol-4-yl]-1-fluoro-1-phosphono-ethyl)-phosphonic acid]",induced cytotoxicity,
C=C(Cc1cn(C/C=C(\C)CCC=C(C)C)nn1)P(=O)([O-])[O-].[Na+].[Na+] [Compound 11],"neither of the monophosphonates (11, 27), induced cytotoxicity",
CC(C)=CCC/C(C)=C/Cn1cc(CC(CN)(P(=O)([O-])[O-])P(=O)([O-])[O-])nn1.[Na+].[Na+].[Na+].[Na+] [Compound 17],induced cytotoxicity,
CC(C)=CCC/C(C)=C/Cn1cc(CCP(=O)([O-])[O-])nn1.[Na+].[Na+] [Compound 27],"neither of the monophosphonates (11, 27), induced cytotoxicity",
"CC(C)=CCC/C(C)=C/Cn1cc(C=C(P(=O)([O-])[O-])P(=O)([O-])[O-])nn1.[Na+].[Na+].[Na+].[Na+] [Compound 29, Disodium [1-[bis(sodiooxy)phosphoryl]-2-[1-[3,7-dimethylocta-2,6-dien-1-yl]-1H-1,2,3-triazol-4-yl]ethenyl]phosphonate]",induced cytotoxicity,potency in cellular assays relative to cyclopropyl derivative 31 (RPMI-8226 cells [2]): two-fold more potent
CC(C)=CCC/C(C)=C/Cn1cc(CC(O)(P(=O)([O-])[O-])P(=O)([O-])[O-])nn1.[Na+].[Na+].[Na+].[Na+] [Compound 37],induced cytotoxicity,
